Results reported in ChEMBL document CHEMBL5661979, “Pharmacological inhibition of BMK1 suppresses tumor growth through promyelocytic leukemia protein” (Cancer Cell, 2010).
Calls of active or inactive are those of the source. The calls are words filed in the database; no cut-off is given here.

Legend:
[1] = biological target: Cyclin-dependent kinase 2 (Homo sapiens, UniProt P24941); test: Inhibition of CDK2 K2 site in human HeLa cells lysate pre incubated for 15 mins followed by ATP acyl phosphate probe addition and measured after 10 mins by LC-MS/MS analysis; format: subcellular
Outline: (§1)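 KiNativ profiling in HeLa lysate (5 mg/mL total protein). Lysate incubated 15 min with inhibitor at 50, 10, 2, 0.8 or 0 μM. ATP or ADP acylphosphate probe then added (5 μM final) and reacted 10 min. Reaction stopped with urea and analysed by targeted MS, using up to four fragment ions per kinase peptide-probe conjugate. % inhibition taken against untreated lysate. Run in duplicate.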

[2] = biological target: T1, Serine/threonine-protein kinase tousled-like 1 (Homo sapiens) (UniProt Q9UKI8); test: Inhibition of TLK1 in human HeLa cells lysate at 10 uM pre incubated for 15 mins followed by ADP acyl phosphate probe addition and measured after 10 mins by LC-MS/MS analysis relative to control; format: subcellular; conditions: time 25.0 min
T1 sequence (whole entry): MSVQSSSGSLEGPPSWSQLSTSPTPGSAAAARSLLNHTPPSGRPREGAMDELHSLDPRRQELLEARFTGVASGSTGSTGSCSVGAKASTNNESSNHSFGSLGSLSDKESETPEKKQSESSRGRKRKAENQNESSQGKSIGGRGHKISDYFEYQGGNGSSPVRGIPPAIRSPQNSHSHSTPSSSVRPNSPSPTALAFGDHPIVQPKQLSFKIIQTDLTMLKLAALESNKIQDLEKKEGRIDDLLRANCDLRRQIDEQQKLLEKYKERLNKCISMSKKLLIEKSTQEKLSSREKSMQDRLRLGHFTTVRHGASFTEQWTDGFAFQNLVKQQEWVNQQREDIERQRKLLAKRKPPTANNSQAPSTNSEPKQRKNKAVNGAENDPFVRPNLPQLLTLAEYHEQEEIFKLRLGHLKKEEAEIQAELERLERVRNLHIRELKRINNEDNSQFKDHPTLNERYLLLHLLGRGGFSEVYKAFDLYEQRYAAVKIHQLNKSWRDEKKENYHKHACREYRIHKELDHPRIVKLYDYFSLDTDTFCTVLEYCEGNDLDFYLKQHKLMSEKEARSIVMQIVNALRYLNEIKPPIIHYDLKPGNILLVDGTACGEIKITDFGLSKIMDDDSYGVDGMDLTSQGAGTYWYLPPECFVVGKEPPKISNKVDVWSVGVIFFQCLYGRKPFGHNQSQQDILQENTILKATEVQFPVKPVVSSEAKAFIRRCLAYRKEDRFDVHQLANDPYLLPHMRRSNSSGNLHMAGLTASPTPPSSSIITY

Lewis lung carcinoma = test: Antitumor activity against mouse LL2 cells allografted in C57Bl/6 mouse assessed as reduction tumor growth at 50 mg/kg, ip administered on day 10 post implantation measured after 17 days; format: functional, organism-based; conditions: time 7.0 day
Outline: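 LL/2 cells (1×10^6, in DMEM) were injected s.c. into the right flank of 6-week-old C57Bl/6 mice on day 0. Dosing was 50 mg/kg i.p. twice daily, starting on day 1, 7 or 10 and continuing to day 17; controls received carrier. 6 mice per treated group. Tumors were measured every 2–3 days.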

[3] = Inhibition of SRC/FYN/YES in human HeLa cells lysate at 2 uM pre incubated for 15 mins followed by ATP acyl phosphate probe addition and measured after 10 mins by LC-MS/MS analysis relative to control; conditions: 25 min, condition cancer
[4] = Inhibition of CK1g1/g2/g3 in human HeLa cells lysate pre incubated for 15 mins followed by ADP acyl phosphate probe addition and measured after 10 mins by LC-MS/MS analysis; format: subcellular
[5] = biological target: Cyclin-dependent kinase 8/19 (Homo sapiens, UniProt P49336+Q9BWU1); test: Inhibition of CDK8/CDK11 in human HeLa cells lysate pre incubated for 15 mins followed by ATP acyl phosphate probe addition and measured after 10 mins by LC-MS/MS analysis; format: subcellular; outline: as §1
[6] = biological target: Serine/threonine-protein kinase mTOR (Homo sapiens, UniProt P42345); test: Inhibition of FRAP in human HeLa cells lysate pre incubated for 15 mins followed by ATP acyl phosphate probe addition and measured after 10 mins by LC-MS/MS analysis; format: subcellular
[7] = Toxicity in C57Bl/6 mouse assessed as effect on glucose level at 50 mg/kg, ip for 14 days (reference value: 181 mg/dl); format: organism-based; conditions: in vivo, 336 h, time 14 day
[8] = Inhibition of MAP3K2/3 in human HeLa cells lysate at 10 uM pre incubated for 15 mins followed by ATP acyl phosphate probe addition and measured after 10 mins by LC-MS/MS analysis relative to control; conditions: 25 min, condition cancer
[9] = biological target: Ribosomal protein S6 kinase alpha-1 (Homo sapiens, UniProt Q15418); test: Inhibition of RSK1 domain 2 K1 site in human HeLa cells lysate pre incubated for 15 mins followed by ADP acyl phosphate probe addition and measured after 10 mins by LC-MS/MS analysis; format: subcellular
Chain of Ribosomal protein S6 kinase alpha-1 (Q15418 whole entry, the tested form may be a part): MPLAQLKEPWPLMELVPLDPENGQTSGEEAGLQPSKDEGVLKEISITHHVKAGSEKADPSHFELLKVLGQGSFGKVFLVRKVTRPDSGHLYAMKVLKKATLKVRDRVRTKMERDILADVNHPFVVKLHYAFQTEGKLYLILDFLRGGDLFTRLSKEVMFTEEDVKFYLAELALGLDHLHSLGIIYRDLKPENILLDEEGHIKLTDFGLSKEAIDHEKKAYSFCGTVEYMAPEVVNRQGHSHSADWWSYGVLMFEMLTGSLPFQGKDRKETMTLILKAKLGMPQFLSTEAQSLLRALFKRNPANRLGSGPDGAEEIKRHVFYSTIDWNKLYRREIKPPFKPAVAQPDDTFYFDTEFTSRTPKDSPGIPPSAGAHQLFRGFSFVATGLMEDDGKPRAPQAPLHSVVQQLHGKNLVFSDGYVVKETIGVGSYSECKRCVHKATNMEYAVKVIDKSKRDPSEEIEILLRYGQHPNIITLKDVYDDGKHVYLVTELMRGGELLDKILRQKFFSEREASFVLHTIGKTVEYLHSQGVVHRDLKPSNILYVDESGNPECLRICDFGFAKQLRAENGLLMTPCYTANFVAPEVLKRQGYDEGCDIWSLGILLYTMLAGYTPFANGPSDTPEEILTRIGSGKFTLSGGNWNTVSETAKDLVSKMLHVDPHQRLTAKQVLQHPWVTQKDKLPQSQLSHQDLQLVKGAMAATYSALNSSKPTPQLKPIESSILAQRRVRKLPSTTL

[10] = biological target: Serine/threonine-protein kinase Nek7 (Homo sapiens, UniProt Q8TDX7); test: Inhibition of NEK7 in human HeLa cells lysate pre incubated for 15 mins followed by ATP acyl phosphate probe addition and measured after 10 mins by LC-MS/MS analysis; format: subcellular
Chain of Serine/threonine-protein kinase Nek7 (Q8TDX7 whole entry): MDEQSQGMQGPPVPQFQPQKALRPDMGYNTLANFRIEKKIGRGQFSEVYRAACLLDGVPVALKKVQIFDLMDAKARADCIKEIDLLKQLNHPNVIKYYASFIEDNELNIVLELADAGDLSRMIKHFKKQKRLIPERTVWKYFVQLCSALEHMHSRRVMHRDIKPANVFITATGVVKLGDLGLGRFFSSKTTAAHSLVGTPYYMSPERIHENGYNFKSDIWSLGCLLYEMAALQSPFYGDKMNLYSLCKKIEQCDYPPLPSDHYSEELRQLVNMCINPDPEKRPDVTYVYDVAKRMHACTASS

[11] = Volume of distribution at steady state in Sprague-Dawley rat at 1 mg/kg, iv measured up to 8 hrs by LC-MS/MS analysis; format: ADME, organism-based; conditions: in vivo, read-out: Vdss
[12] = Inhibition of CDK5/PRKX/PRKY in human HeLa cells lysate pre incubated for 15 mins followed by ADP acyl phosphate probe addition and measured after 10 mins by LC-MS/MS analysis; format: subcellular; outline: as §1
[13] = biological target: Cyclin-dependent kinase 7 (Homo sapiens, UniProt P50613); test: Inhibition of CDK7 in human HeLa cells lysate at 2 uM pre incubated for 15 mins followed by ATP acyl phosphate probe addition and measured after 10 mins by LC-MS/MS analysis relative to control; format: subcellular; conditions: time 25.0 min; outline: as §1
Chain of Cyclin-dependent kinase 7 (P50613 whole entry): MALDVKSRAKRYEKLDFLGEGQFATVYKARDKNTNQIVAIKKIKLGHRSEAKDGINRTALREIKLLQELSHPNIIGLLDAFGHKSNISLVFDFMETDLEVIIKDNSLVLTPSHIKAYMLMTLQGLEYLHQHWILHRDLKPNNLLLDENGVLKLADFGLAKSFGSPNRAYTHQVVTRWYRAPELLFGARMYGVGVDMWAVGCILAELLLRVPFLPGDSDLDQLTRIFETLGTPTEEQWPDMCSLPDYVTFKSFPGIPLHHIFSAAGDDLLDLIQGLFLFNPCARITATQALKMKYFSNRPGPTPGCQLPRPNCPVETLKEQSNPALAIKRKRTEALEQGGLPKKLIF

[14] = biological target: MAP/microtubule affinity-regulating kinase 3 (Homo sapiens, UniProt P27448); test: Inhibition of MARK3 in human HeLa cells lysate at 2 uM pre incubated for 15 mins followed by ADP acyl phosphate probe addition and measured after 10 mins by LC-MS/MS analysis relative to control; format: subcellular; conditions: time 25.0 min
Chain of MAP/microtubule affinity-regulating kinase 3 (P27448 whole entry, looked up): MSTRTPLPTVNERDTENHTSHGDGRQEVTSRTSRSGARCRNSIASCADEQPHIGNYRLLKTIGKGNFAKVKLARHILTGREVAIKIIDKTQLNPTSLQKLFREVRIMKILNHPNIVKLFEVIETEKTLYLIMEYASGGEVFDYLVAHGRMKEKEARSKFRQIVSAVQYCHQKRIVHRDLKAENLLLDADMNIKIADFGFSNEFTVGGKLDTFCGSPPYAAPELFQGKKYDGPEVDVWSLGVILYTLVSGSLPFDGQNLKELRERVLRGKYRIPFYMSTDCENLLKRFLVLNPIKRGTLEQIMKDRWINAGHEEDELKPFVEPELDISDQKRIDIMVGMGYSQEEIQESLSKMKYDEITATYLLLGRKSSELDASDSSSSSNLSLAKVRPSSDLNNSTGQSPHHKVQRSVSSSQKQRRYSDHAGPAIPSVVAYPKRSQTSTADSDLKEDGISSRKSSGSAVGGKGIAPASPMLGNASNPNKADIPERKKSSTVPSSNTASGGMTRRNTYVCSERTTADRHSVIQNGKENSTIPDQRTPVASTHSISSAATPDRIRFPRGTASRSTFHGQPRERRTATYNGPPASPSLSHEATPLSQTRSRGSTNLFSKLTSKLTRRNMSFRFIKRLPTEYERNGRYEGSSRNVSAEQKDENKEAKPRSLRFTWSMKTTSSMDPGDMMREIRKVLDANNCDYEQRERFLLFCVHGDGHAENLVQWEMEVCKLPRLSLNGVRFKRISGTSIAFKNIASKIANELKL

[15] = Inhibition of NEK6/7 in human HeLa cells lysate at 10 uM pre incubated for 15 mins followed by ATP acyl phosphate probe addition and measured after 10 mins by LC-MS/MS analysis relative to control; conditions: 25 min, condition cancer

In the case of CCOc1cc(N2CCC(O)CC2)ccc1Nc1ncc2c(n1)N(C)c1ccccc1C(=O)N2C, the IC50 [1] is reported as > 50 µM, the inhibition [2] is reported as 4.5% and the Activity (Lewis lung carcinoma) is reported as “Active”. For the same compound, the inhibition at 2 µM [3] was -29.7%, the IC50 [4] was > 50 µM and the IC50 [5] was > 50 µM. For the same compound, the IC50 [6] was > 50 µM, the Activity [7] was 126 mg/dL and the inhibition at 10 µM [8] was -7.8%. For the same compound, the IC50 [9] was 29 µM, the IC50 [10] was > 50 µM and the Vd [11] was 3.4 L/kg. For the same compound, the IC50 [12] was > 50 µM, the inhibition [13] was -7.9% and the inhibition [14] was -3.4%. For the same compound, the inhibition at 10 µM [15] was -10.7%.
